Our source for the Ki and IC200 values is ChEMBL document CHEMBL1130854, “Diarylsulfonamides as selective, non-peptidic thrombin inhibitors” (Bioorg Med Chem Lett, 1998).

Experiment [1] can be described thus: Inhibitory activity against trypsin/plasmin/factor Xa.
The nature of experiment [2]: Compound was tested for the concentration which causes a doubling of the thrombin clotting time of human plasma. The format is functional. The essentials:
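Human plasma thrombin clotting time measured across inhibitor concentrations (μM). Coagulation time (sec) fitted to y = a + b·x^c, a being the uninhibited clotting time and b, c shape/location parameters. Value taken as the concentration that doubles the clotting time (IC200).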

A further experiment has as its target Prothrombin (Homo sapiens, UniProt P00734). As to the kind of experiment: Inhibitory activity against thrombin.

Usually Ki stands for the equilibrium dissociation constant of an inhibitor or competing ligand from its target. A low value points to higher affinity.

`O=S(=O)(Nc1cccc(OCCNc2ccncc2)c1)c1ccccc1`: in experiment [1], the inhibition constant (Ki) is above 500 µM. The compound further had an IC200 in experiment [2] of 2.3 µM.
For the compound `Cc1cc(NS(=O)(=O)c2ccccc2)cc(OCCNc2ccncc2)c1`, the Ki is 0.023 µM at Prothrombin and above 500 µM in experiment [1]. Besides, the IC200 in experiment [2] stood at 0.29 µM.
On the same counts, the results for `Cc1cc(NS(=O)(=O)c2ccccc2)cc(OCCCCN=C(N)N)c1` are 0.18 µM, above 500 µM and 10 µM.
On the same counts, the results for `Cc1cc(NS(=O)(=O)c2ccccc2)cc(OCCN=C(N)N)c1` are 2 µM, above 500 µM and 38 µM.
Turning to `Cc1cc(NS(=O)(=O)c2ccccc2)cc(OCCCCCN)c1`, the Ki at Prothrombin is 9.9 µM; in experiment [1], above 500 µM. In experiment [2], this compound came in with an IC200 above 250 µM.
The corresponding values for `Cc1cc(NS(=O)(=O)c2ccccc2)cc(OCCCN=C(N)N)c1` are 0.63 µM, above 500 µM and 10 µM.
On the same counts, the results for `Cc1cc(NS(=O)(=O)c2ccccc2)cc(OCCCCCN=C(N)N)c1` are 6.4 µM, above 500 µM and 188 µM.
On to `Cc1cc(NS(=O)(=O)c2ccccc2)cc(OCCCN)c1`, for which the Ki at Prothrombin was 170 µM; in experiment [1] it was above 500 µM. This compound yielded an IC200 in experiment [2] above 250 µM.
Regarding `Cc1cc(NS(=O)(=O)c2ccccc2)cc(OCCCCN)c1`, the Ki at Prothrombin was 6.5 µM; in experiment [1] it was above 500 µM. The same compound came in with an IC200 in experiment [2] of 179 µM.
The corresponding values for `Cc1cc(NS(=O)(=O)c2ccccc2)cc(OCCN)c1` are 240 µM, above 500 µM and above 250 µM.
For the compound `Cc1cc(NS(=O)(=O)c2ccccc2)cc(OCCCCCCN)c1`, the inhibitory constant (Ki) is 9 µM on Prothrombin and above 500 µM in experiment [1]. The IC200 in experiment [2] is above 250 µM.
On the same counts, the results for `Cc1cc(NS(=O)(=O)c2ccccc2)cc(OCCCCCCN=C(N)N)c1` are 7 µM, above 500 µM and 237 µM.
